ChEMBL document CHEMBL1139384, “First Cdc7 kinase inhibitors: pyrrolopyridinones as potent and orally active antitumor agents. 2. Lead discovery” (J Med Chem, 2009)
Activity calls are given as the source filed them. The calls are words filed in the database; no cut-off is given here.

Legend:
[1] = Clearance in Beagle dog at 5 mg/kg, iv administered as single dose; assay type: ADME, organism-based, Canis lupus familiaris; parameters: dose 5 mg/kg, route intravenous; settings: in vivo
How it was run: (§1)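 Single iv or oral dose in 5% dextrose to overnight-fasted animals. Nu/Nu mice: males, 3 per route, saphenous bleeds to 24 h. Han-Wistar rats: males, 3 per route, jugular bleeds to 24 h. Beagle dogs: 2 per sex, iv and po crossover 2 weeks apart, jugular bleeds to 48 h. Plasma by LC/MS/MS; noncompartmental parameters, AUC by linear trapezoid with extrapolation.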

[2] = Clearance in nu/nu mouse at 10 mg/kg, iv administered as single dose; assay type: ADME, organism-based; parameters: dose 10 mg/kg, route intravenous; settings: in vivo; how it was run: as §1
A2780 [3] = test: Antitumor activity against human A2780 cells xenografted in CDI nu/nu mouse assessed as tumor growth inhibition at 60 mg/kg, po administered for 10 days; assay type: functional; settings: A2780, 240 h, read-out: TGI
Cytochrome P450 2C19 = Cytochrome P450 2C19 (Homo sapiens, UniProt P33261); test: Inhibition of human CYP2C19; assay type: ADME
Cytochrome P450 2C19, sequence (P33261 whole entry): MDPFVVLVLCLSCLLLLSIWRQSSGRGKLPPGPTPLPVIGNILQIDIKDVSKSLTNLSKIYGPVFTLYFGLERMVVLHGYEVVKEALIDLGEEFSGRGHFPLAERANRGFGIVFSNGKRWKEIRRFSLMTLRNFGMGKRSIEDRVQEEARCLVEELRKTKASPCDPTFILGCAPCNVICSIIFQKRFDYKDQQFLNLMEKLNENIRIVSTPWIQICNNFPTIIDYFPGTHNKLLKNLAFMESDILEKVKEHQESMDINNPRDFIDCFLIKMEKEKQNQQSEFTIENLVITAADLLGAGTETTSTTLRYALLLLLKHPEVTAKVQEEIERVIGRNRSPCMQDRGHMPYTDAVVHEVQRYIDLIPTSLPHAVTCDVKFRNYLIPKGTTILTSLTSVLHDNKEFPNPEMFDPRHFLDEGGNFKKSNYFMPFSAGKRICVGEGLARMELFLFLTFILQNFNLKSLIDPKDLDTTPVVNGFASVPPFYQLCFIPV

[4] = Half life in nu/nu mouse at 10 mg/kg, iv administered as single dose; assay type: ADME, organism-based; parameters: dose 10 mg/kg, route intravenous; settings: in vivo; how it was run: as §1
[5] = Renal clearance in Beagle dog at 5 mg/kg, iv administered as single dose; assay type: ADME, organism-based, Canis lupus familiaris, Kidney; parameters: dose 5 mg/kg, route intravenous; settings: in vivo, read-out: CL_renal (converted)
How it was run: (§2)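 Overnight-fasted Beagle dogs, 2 per sex, in a crossover design: 5 mg/kg iv and 10 mg/kg po, two weeks apart, in 5% dextrose. Jugular blood was drawn up to 48 h, and urine was collected over 0–8, 8–24 and 24–48 h. Samples were assayed by LC/MS/MS and analysed noncompartmentally.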

[6] = Antiproliferative activity against human NCI-H929 cells after 72 hrs by luciferase based assay; assay type: functional, cell-based; settings: NCI-H929, 72 h
How it was run: (§3)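 Cells seeded at 2500–5000/well in complete medium (RPMI1640, McCoy's or DMEM with 10% FCS, by line); compound added after 24 h, 72 h at 37 °C, 5% CO2.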

Insulin receptor = Insulin receptor (Homo sapiens, UniProt P06213); test: Inhibition of IR
Insulin receptor, sequence (P06213 28-758 limits assumed): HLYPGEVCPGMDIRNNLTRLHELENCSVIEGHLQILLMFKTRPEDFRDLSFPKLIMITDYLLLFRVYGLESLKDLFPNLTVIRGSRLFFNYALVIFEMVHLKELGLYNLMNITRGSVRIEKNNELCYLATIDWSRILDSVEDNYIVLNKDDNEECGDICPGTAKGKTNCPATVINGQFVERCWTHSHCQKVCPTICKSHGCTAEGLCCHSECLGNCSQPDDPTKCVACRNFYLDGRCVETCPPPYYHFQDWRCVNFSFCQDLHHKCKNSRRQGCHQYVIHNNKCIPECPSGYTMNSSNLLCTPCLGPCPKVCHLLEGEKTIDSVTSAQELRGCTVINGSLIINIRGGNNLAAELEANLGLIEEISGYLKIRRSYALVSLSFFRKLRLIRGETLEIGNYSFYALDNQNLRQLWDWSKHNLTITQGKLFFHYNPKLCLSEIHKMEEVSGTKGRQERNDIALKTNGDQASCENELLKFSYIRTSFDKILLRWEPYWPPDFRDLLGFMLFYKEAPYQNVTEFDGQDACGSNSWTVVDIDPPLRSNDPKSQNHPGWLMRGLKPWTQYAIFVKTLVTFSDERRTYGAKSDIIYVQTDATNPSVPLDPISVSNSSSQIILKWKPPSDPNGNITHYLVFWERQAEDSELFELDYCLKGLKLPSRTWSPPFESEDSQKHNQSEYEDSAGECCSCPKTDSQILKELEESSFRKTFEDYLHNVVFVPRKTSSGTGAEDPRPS
Insulin receptor, sequence (P06213 763-1382 limits assumed): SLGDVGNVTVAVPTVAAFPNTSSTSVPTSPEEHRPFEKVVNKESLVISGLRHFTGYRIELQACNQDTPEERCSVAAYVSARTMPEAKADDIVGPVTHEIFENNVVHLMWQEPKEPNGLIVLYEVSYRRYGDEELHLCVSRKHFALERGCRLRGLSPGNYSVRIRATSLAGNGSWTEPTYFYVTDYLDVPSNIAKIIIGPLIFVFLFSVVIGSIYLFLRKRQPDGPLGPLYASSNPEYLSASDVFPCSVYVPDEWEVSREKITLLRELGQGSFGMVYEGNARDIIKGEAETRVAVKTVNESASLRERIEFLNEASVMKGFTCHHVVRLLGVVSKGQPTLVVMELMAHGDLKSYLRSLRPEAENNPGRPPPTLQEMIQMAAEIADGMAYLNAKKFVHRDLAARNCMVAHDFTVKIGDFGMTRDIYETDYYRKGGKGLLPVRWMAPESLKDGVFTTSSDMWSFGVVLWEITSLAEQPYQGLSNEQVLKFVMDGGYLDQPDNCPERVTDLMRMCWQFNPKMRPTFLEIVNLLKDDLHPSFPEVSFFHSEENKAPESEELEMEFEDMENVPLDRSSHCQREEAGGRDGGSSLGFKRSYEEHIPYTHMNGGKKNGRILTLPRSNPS

[7] = AUC (0 to infinity) in nu/nu mouse at 10 mg/kg, po administered as single dose; assay type: ADME, organism-based; parameters: time infinity, dose 10 mg/kg, route oral; settings: plasma; how it was run: as §1
[8] = Oral bioavailability in Beagle dog at 10 mg/kg administered as single dose; assay type: ADME, organism-based, Canis lupus familiaris; settings: in vivo; how it was run: as §2
[9] = Cmax in Wistar rat at 10 mg/kg, iv administered as single dose; assay type: ADME, organism-based; parameters: dose 10 mg/kg, route intravenous; settings: in vivo; how it was run: as §1
[10] = AUC (0 to infinity) in nu/nu mouse at 10 mg/kg, iv administered as single dose; assay type: ADME, organism-based; parameters: dose 10 mg/kg, route intravenous, time infinity; settings: plasma; how it was run: as §1
[11] = Volume of distribution at steady state in nu/nu mouse at 10 mg/kg, iv administered as single dose; assay type: ADME, organism-based; parameters: dose 10 mg/kg, route intravenous; settings: in vivo, read-out: Vdss
How it was run: (§4)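 Overnight-fasted male Nu/Nu mice got a single 10 mg/kg dose in 5% dextrose, iv or po, three mice per route. Saphenous blood was drawn at 0.083 (iv) or 0.25 (po), 0.5, 1, 6 and 24 h. Plasma was assayed by LC/MS/MS and analysed noncompartmentally. Tmax is the observed peak time, Vss = CL·MRT, and F is the ratio of dose-normalized AUC∞ po/iv.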

[12] = Antiproliferative activity against human SW403 cells after 72 hrs by luciferase based assay; assay type: functional, cell-based; settings: SW-403, 72 h; how it was run: as §3
[13] = target: Serine/threonine-protein kinase Chk1 (Homo sapiens, UniProt O14757); test: Inhibition of CHK1
COLO 205 = test: Antiproliferative activity against human COLO205 cells after 72 hrs by luciferase based assay; assay type: functional, cell-based; settings: COLO 205, 72 h
[14] = target: Serine/threonine-protein kinase TAO3 (Homo sapiens, UniProt Q9H2K8); test: Inhibition of TAO3
[15] = Cmax in nu/nu mouse at 10 mg/kg, iv administered as single dose; assay type: ADME, organism-based; parameters: dose 10 mg/kg, route intravenous; settings: in vivo; how it was run: as §1
[16] = target: Serine/threonine-protein kinase Nek6 (Homo sapiens, UniProt Q9HC98); test: Inhibition of NEK6
Serine/threonine-protein kinase Nek6, sequence (Q9HC98 whole entry): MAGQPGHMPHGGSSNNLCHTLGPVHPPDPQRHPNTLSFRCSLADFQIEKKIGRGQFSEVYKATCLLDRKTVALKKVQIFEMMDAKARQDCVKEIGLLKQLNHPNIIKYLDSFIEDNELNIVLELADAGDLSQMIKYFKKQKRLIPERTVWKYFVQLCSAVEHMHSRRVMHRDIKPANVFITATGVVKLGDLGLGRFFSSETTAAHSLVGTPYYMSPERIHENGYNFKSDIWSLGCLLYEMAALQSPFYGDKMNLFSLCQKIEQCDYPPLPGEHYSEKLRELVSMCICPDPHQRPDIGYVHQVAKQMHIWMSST

Cytochrome P450 2D6 = Cytochrome P450 2D6 (Homo sapiens, UniProt P10635); test: Inhibition of human CYP2D6; assay type: ADME
[17] = target: Serine/threonine-protein kinase PAK 4 (Homo sapiens, UniProt O96013); test: Inhibition of PAK4
Serine/threonine-protein kinase PAK 4, sequence (O96013 whole entry): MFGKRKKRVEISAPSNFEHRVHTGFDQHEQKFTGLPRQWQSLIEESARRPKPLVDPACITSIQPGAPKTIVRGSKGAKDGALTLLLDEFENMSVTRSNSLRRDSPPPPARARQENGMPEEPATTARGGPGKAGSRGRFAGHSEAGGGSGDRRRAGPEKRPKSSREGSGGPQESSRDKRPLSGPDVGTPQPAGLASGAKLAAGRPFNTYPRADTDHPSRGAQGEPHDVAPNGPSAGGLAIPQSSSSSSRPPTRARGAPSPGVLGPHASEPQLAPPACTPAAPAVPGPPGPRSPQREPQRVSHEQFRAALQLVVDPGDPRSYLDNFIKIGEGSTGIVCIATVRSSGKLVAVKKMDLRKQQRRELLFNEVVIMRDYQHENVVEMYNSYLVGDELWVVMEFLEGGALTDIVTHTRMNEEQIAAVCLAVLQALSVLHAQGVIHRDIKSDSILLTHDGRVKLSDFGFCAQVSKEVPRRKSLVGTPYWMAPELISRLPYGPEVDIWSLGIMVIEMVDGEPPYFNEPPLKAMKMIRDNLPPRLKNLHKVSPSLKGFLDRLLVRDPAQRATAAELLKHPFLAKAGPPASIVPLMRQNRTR

[18] = target: Serine/threonine-protein kinase NIM1 (Homo sapiens, UniProt Q8IY84); test: Inhibition of NIM1
Serine/threonine-protein kinase NIM1, sequence (Q8IY84 whole entry): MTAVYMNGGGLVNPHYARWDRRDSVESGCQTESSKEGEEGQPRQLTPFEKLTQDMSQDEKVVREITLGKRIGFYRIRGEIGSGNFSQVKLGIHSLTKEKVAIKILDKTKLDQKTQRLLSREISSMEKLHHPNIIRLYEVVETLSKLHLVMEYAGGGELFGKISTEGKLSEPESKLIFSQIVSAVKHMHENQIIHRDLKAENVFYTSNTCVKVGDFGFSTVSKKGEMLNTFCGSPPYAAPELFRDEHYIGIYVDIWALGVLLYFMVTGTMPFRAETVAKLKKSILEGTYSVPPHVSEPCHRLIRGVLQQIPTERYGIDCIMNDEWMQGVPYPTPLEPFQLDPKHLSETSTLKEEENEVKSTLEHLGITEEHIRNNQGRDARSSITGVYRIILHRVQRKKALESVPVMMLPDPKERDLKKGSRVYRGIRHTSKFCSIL

A2780 [19] = test: Induction of apoptosis in human A2780 cells assessed as caspase 3 activation at 3 uM up to 24 hrs; assay type: functional, cell-based
How it was run: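 A2780 cells held at 3 µM for up to 24 h; extracts in Tris-HCl pH 6.8 with 1% SDS and DTT, 15 µg protein per lane; cleaved caspase 3 detected by Western blot.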

[20] = target: Inhibitor of nuclear factor kappa-B kinase subunit epsilon (Homo sapiens, UniProt Q14164); test: Inhibition of IKKi
Inhibitor of nuclear factor kappa-B kinase subunit epsilon, sequence (Q14164 whole entry): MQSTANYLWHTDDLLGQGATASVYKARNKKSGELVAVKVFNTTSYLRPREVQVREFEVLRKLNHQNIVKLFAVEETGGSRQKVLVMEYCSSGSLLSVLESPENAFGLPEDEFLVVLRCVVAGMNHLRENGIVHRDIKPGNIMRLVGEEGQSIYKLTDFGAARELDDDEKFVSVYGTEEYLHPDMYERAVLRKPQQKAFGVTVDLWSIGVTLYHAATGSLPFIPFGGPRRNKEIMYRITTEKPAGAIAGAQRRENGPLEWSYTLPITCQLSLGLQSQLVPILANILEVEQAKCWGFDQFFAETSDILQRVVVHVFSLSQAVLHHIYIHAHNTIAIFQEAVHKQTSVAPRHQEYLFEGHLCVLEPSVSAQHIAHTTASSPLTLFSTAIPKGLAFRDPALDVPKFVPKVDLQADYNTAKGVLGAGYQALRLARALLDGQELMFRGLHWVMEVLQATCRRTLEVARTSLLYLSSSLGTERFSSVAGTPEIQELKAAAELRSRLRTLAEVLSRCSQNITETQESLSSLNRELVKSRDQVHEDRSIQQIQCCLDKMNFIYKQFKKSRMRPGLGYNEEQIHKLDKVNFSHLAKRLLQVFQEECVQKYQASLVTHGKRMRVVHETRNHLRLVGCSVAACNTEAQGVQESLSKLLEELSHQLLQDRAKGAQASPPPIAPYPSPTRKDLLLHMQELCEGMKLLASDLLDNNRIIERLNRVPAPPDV

HT-29 = test: Antiproliferative activity against human HT-29 cells after 72 hrs by luciferase based assay; assay type: functional, cell-based; settings: HT-29, 72 h; how it was run: as §3
[21] = Tmax in Wistar rat at 20 mg/kg, po administered as single dose; settings: in vivo
[22] = Cmax in Beagle dog at 10 mg/kg, po administered as single dose; assay type: ADME, organism-based, Canis lupus familiaris; parameters: dose 10 mg/kg, route oral; settings: in vivo; how it was run: as §1
Cytochrome P450 2C8 = Cytochrome P450 2C8 (Homo sapiens, UniProt P10632); test: Inhibition of human CYP2C8; assay type: ADME
Cytochrome P450 1A2 = Cytochrome P450 1A2 (Homo sapiens, UniProt P05177); test: Inhibition of human CYP1A2; assay type: ADME
Cytochrome P450 1A2, sequence (P05177 whole entry): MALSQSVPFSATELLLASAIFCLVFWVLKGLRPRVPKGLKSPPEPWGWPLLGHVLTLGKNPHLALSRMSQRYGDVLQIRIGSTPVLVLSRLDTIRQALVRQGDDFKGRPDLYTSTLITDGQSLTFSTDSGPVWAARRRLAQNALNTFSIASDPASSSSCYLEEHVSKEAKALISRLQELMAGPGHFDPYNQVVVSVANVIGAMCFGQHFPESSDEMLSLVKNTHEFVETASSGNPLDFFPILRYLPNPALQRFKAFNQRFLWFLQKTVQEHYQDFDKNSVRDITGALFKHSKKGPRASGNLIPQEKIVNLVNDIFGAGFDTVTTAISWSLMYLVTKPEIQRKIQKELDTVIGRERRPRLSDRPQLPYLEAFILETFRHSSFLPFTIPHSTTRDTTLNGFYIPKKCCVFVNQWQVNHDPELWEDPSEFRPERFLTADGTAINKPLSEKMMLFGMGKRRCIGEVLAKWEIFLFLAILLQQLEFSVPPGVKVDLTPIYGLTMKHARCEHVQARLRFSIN

[23] = target: Cyclin-dependent kinase 2 (Homo sapiens, UniProt P24941); test: Inhibition of Cdk2A
[24] = target: Mitogen-activated protein kinase 1 (Homo sapiens, UniProt P28482)
Mitogen-activated protein kinase 1, sequence (P28482 whole entry): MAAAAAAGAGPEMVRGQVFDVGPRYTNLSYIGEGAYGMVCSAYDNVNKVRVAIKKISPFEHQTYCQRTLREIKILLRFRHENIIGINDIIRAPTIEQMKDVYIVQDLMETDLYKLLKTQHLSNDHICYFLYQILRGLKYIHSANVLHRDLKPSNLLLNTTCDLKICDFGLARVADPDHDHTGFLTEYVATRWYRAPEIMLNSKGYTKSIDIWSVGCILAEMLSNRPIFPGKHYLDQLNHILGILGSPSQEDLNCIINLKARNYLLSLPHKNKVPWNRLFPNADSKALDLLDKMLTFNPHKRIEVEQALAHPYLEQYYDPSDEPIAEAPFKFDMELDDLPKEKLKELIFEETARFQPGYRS

[25] = Oral bioavailability in nu/nu mouse at 10 mg/kg administered as single dose; assay type: ADME, organism-based; settings: in vivo; how it was run: as §4
HeLa = test: Inhibition of DNA synthesis in human HeLa cells at 3 uM assessed as bromodeoxyuridine incorporation after 9 hrs; assay type: functional; parameters: scale not given: the % may be the effect or the level left
How it was run: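 Logarithmically growing HeLa cells exposed to 3 µM for set times, labelled with 50 µM BrdU, fixed in 70% ethanol. DNA content by propidium iodide with RNase A, 30 min at 37 °C; BrdU by FITC anti-BrdU after 2N HCl denaturation; percent positive cells by FACS.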

SMILES: Nc1nccc(-c2cc3c([nH]2)[C@@H](CCF)CNC3=O)n1
- clearance [1]: 3.2 L/h/kg
- clearance [2]: 3.7 L/h/kg
- inhibition in vivo at 60 mg/kg (A2780 [3]): 68%
- Activity (Cytochrome P450 2C19): Not Active
- half-life [4]: 60 min
- CL renal [5]: 0.4 L/h/kg
- IC50 [6]: 1.2 µM
- IC50 (Insulin receptor): > 4 µM
- AUC(0-inf) [7]: 5 µM·h
- bioavailability [8]: 51%
- Cmax [9]: 15.7 µM
- AUC(0-inf) [10]: 9.5 µM·h
- Vd [11]: 2.6 L/kg
- IC50 [12]: 0.6 µM
- IC50 [13]: > 4 µM
- IC50 (COLO 205): 0.5 µM
- IC50 [14]: 0.126 µM
- Cmax [15]: 20.3 µM
- IC50 [16]: > 4 µM
- Activity (Cytochrome P450 2D6): Not Active
- IC50 [17]: > 4 µM
- IC50 [18]: > 4 µM
- Activity (A2780 [19]): Active
- IC50 [20]: > 4 µM
- IC50 (HT-29): 4.1 µM
- Tmax [21]: 18 min
- Cmax [22]: 5.5 µM
- Activity (Cytochrome P450 2C8): Not Active
- Activity (Cytochrome P450 1A2): Not Active
- IC50 [23]: 0.138 µM
- IC50 [24]: 0.846 µM
- bioavailability [25]: 53%
- Activity (HeLa): 6%
